Here are results for 23 compounds from ChEMBL document CHEMBL1121793, “Biological effects of modified colchicines. Improved preparation of 2-demethylcolchicine, 3-demethylcolchicine, and (+)-colchicine and reassignment of the position of the double bond in dehydro-7-deacetamidocolchicines” (J Med Chem, 1981).

Activity calls are given as the source filed them. The rule behind the calls is not given here.

Series [1] concerns P388. Briefly: The compound was tested for its potency against lymphocytic leukemia P388 screen in mice; Inactive. The class given is functional, cell-based. Particulars: Mus musculus.
Series [2] concerns Mus musculus. As to the kind of experiment: (§1) Toxicity found after a single im injection. The total number of deaths were counted after 7 days and LD50 was determined by probit analysis. The class given is functional. Summed up:
(§2)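 NIH general purpose mice (ca. 20 g), ten per dose level, usually ≥5 dose levels; single im injection in Emulphor EL-620 mixture, vehicle-only group of ten as control. Survivors counted at day 7; LD50 with 95% confidence interval by probit analysis, converted to μmol/kg.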

The species entered for series [3] is Mus musculus. As to the kind of experiment: Dose of compound which caused an average weight loss >3g in a set of mice or the death of one or more of the mice in the set in the P388 NCI screen. The class given is functional. Summed up:
(§3)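 P388 leukemia-bearing mice, 20–22 g; one im injection daily for 9 days, compound in hydroxypropylcellulose suspension or aqueous solution. Toxic dose = lowest dose level at which ≥1 mouse died on or by day 5, or group mean weight loss >3 g; converted to μmol/kg.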

Series [4] has as its system P388. As to the kind of experiment: The compound was tested for its potency against lymphocytic leukemia P388 screen in mice. The series is classed as functional, Mus musculus.
The subject of series [5] is Mus musculus. As to the kind of experiment: Toxicity found after a single im injection. The total number of deaths were counted after 7 days and LD50 was determined by probit analysis; 2.5-4.0. The class given is functional. Summed up:
as §2

For series [6], the system named is Mus musculus. As to the kind of experiment: Toxicity found after a single im injection. The total number of deaths were counted after 7 days and LD50 was determined by probit analysis; 0.9-1.3. The class given is functional. Summed up:
as §2

Series [7] deals with P388. Particulars: Mus musculus.
The test system of series [8] is Mus musculus. Briefly: Toxicity found after a single im injection. The total number of deaths were counted after 7 days and LD50 was determined by probit analysis; 82.9-163.4. The class given is functional. Summed up: as §2
The nature of series [9]: as §1. The series is classed as organism-based. Particulars: mouse, in vivo, read-out: Toxicity. A digest of the protocol: as §2
For series [10], the species on record is Mus musculus. Briefly: Dose of compound which caused an average weight loss >3g in a set of mice or the death of one or more of the mice in the set in the P388 NCI screen. The class given is functional. A digest of the protocol: as §3
Series [11] relates to Mus musculus. Briefly: Toxicity found after a single im injection. The total number of deaths were counted after 7 days and LD50 was determined by probit analysis; 6.4-11.8. The class given is functional. A digest of the protocol:
as §2

For series [12], the system named is Mus musculus. Briefly: Toxicity found after a single im injection. The total number of deaths were counted after 7 days and LD50 was determined by probit analysis; 101.5-317.8. The class given is functional. Summed up:
as §2

Series [13] relates to Mus musculus. Briefly: Toxicity found after a single im injection. The total number of deaths were counted after 7 days and LD50 was determined by probit analysis; 28.6-63.9. The series is classed as functional. A digest of the protocol: as §2
The subject of series [14] is Mus musculus. As to the kind of experiment: Toxicity found after a single im injection. The total number of deaths were counted after 7 days and LD50 was determined by probit analysis; 2.4-5.1. The class given is functional. A digest of the protocol: as §2

`COc1cc2c(c(OC)c1OC)-c1ccc(=O)c(OC)cc1[C@@H](N(C)C)CC2`: in the series on P388 [1], the Potency result was “inactive”.
`COc1cc2c(c(O)c1OC)-c1ccc(OC)c(=O)cc1[C@@H](NC(C)=O)CC2`: the Toxicity in the series with Mus musculus [2] was above 520 µM/kg; in the series listed under Mus musculus [3], 103.9 µM/kg. In the series on P388 [4], this compound had a Potency of 86 µM/kg.
In the case of `COc1cc2c(c(OC)c1OC)-c1ccc(OC)c(=O)cc1[C@@H](NC(C)=O)CC2` [COLCHICINE], the Toxicity with Mus musculus [5] turned out to be 3 µM/kg; in the series listed under Mus musculus [3], 2.5 µM/kg. This compound gave a Potency in the series with P388 [4] of 0.4 µM/kg.
As for `COc1cc2c(c(OC)c1OC)-c1ccc(OC)c(=O)cc1[C@@H](NC(=O)C(F)(F)F)CC2`, the Toxicity with Mus musculus [6] stood at 1.1 µM/kg; in the series filed under Mus musculus [3] it was 0.9 µM/kg. Moreover, the Potency in the series with P388 [4] was 0.4 µM/kg.
With `COC1=CC=C2C(=C(NC(C)=O)CCc3cc(OC)c(OC)c(OC)c32)CC1=O`, in the series on P388 [7], the Potency result was “inactive”.
On to `COc1cc2c(c(OC)c1OC)-c1ccc(=O)c(OC)cc1[C@@H](N(C)C=O)CC2`, for which, in the series with P388 [7], the Potency result was “inactive”.
On to `COc1cc2c(c(OC)c1OC)-c1ccc(OC)c(=O)cc1[C@H](NC(C)=O)CC2`, for which the Toxicity in the series with Mus musculus [8] was 122.6 µM/kg.
`CN[C@H]1CCc2cc(OC)c(OC)c(OC)c2-c2ccc(OC)c(=O)cc21` [DEMECOLCINE]: the Toxicity in the series filed under Mus musculus [3] is 21.6 µM/kg. In the series with P388 [4], this compound yielded a Potency of 10.8 µM/kg.
Consider `CN[C@H]1CCc2cc(OC)c(OC)c(OC)c2-c2ccc(=O)c(O)cc21`, for which, in the series on P388 [7], the Potency entry was “inactive”.
On the same count and under the same terms, in the case of `COc1cc2c(c(O)c1OC)-c1ccc(SC)c(=O)cc1[C@@H](NC(C)=O)CC2` it was “inactive”.
Still for that read-out and setting: in the case of `COc1cc2c(c(OC)c1OC)-c1ccc(=O)c(OC)cc1[C@@H](NC(=O)C(F)(F)F)CC2` it was “inactive”.
For the compound `COc1cc2c(c(OC)c1OC)-c1ccc(OC)c(=O)cc1[C@@H](N(C)C)CC2`, in [9], the LD50 at 168 h turned out to be 520 µmol/kg. Further, the Toxicity in the series listed under Mus musculus [10] turned out to be 51.9 µM/kg. In the series on P388 [4], this compound yielded a Potency of 68 µM/kg.
Regarding `COc1c(O[C@H]2O[C@H](CO)[C@@H](O)[C@H](O)[C@H]2O)cc2c(c1OC)-c1ccc(OC)c(=O)cc1C(NC(C)=O)CC2` (some centres not stated), the Potency entry in the series on P388 [7] was “inactive”.
Regarding `COc1cc2c(c(OC)c1OC)-c1ccc(OC)c(=O)cc1[C@@H](N(C)C(=O)C(F)(F)F)CC2`, the Toxicity in the series with Mus musculus [11] is 8.8 µM/kg; in the series filed under Mus musculus [3], 5.4 µM/kg. In the series with P388 [4], the Potency was 1.5 µM/kg.
Regarding `COc1cc2c(c(OC)c1OC)-c1ccc(=O)c(OC)cc1[C@@H](N(C)C(C)=O)CC2`, the Potency entry in the series on P388 [7] is “inactive”.
For `COc1cc2c(c(OC)c1OC)-c1ccc(OC)c(=O)cc1[C@@H](N(C)C=O)CC2`, the values for the Toxicity in the series on Mus musculus [12] and in the series filed under Mus musculus [3] were 179.7 µM/kg and 6.3 µM/kg, respectively. In addition, the Potency in the series on P388 [4] was 1.7 µM/kg.
As to `COc1cc2c(c(OC)c1OC)-c1ccc(=O)c(OC)cc1CC=C2`, in the series on P388 [1], the Potency result is “inactive”.
For `COc1cc2c(c(OC)c1O)-c1ccc(OC)c(=O)cc1[C@@H](NC(C)=O)CC2` [2-DESMETHYLCOLCHICIN], the Toxicity in the series on Mus musculus [13] was determined as 42.9 µM/kg; in the series filed under Mus musculus [3], 51.9 µM/kg. The Potency in the series on P388 [4] turned out to be 13.8 µM/kg.
On to `COc1cc2c(c(OC(C)=O)c1OC)-c1ccc(OC)c(=O)cc1[C@@H](NC(C)=O)CC2`, for which the Toxicity was determined as 205.9 µM/kg with Mus musculus [2] and 46.8 µM/kg in the series listed under Mus musculus [3]. In addition, the Potency result in the series on P388 [7] was “inactive”.
As to `COc1cc2c(c(OC)c1OC)-c1ccc(OC)c(=O)cc1C(=O)CC2`, the Toxicity in the series listed under Mus musculus [3] stood at 28.1 µM/kg. In the series on P388 [4], this compound showed a Potency of 9.6 µM/kg.
As to `COc1cc2c(c(OC)c1OC)-c1ccc(OC)c(=O)cc1CC=C2`, the LD50 at 168 h in series [9] was around 300 µmol/kg. For the same compound, the Toxicity in the series filed under Mus musculus [10] was 29.4 µM/kg. In the series with P388 [4], this compound had a Potency of 15.9 µM/kg.
As for `COc1cc2c(c(OC)c1OC)-c1ccc(OC)c(=O)cc1[C@@H](N(C)Cc1ccccc1O)CC2` [SPECIOSINE], in [9], the LD50 at 168 h came to 296 µmol/kg. In the series listed under Mus musculus [10], the Toxicity is 83.9 µM/kg. The compound also came in with a Potency with P388 [4] of 22 µM/kg.
Take `COc1cc2c(c(OC)c1OC)-c1ccc(OC)c(=O)cc1[C@@H](N(C)C(C)=O)CC2`: the Toxicity in the series on Mus musculus [14] worked out at 3.6 µM/kg; in the series listed under Mus musculus [3], 3 µM/kg. Moreover, in the series on P388 [4], the Potency worked out at 0.4 µM/kg.
